Experimental data collected from several papers.
CDK17: Cyclin-dependent kinase 17 (CDK17, Homo sapiens, UniProt Q00537)
CDK17 with cyclin Y: Cyclin-dependent kinase 17, with cyclin Y (CDK17, Homo sapiens, UniProt Q00537)

CN(CCCC(F)(F)F)c1nccc(-c2cnn3ncccc23)n1 — remaining binding (CDK17; binding; 1 µM): 90%
Cn1c2c(Cl)c(Cl)ccc2c2cn[nH]c(=O)c21 — ΔTm (CDK17; thermal stability; DSF; 10 µM): 0.5 °C
COc1cccc2c(NCc3ccccc3)nc(-n3c(N)nc4ccccc43)nc12 — inhibition (CDK17; target engagement in cells; inhibitor; chemoproteomics; 20 mM): -40.2%
CCCOc1ccc([C@H]2[C@H](C(=O)O)[C@@H](c3ccc4c(c3)OCO4)CN2CC(=O)Nc2c(CC)cccc2CC)cc1 — remaining binding (CDK17; cell-free assay; competition with immobilised ligand; 1 µM): 91%
Cc1sc(C(=O)NC2COC2)cc1-n1cc(NC(=O)Nc2c(F)cccc2Cl)cn1 — remaining activity (CDK17 with cyclin Y; enzyme activity; inhibitor; 10 µM): 102%
Cn1c2c(Cl)c(Cl)ccc2c2cc[nH]c(=O)c21 — ΔTm (CDK17; thermal stability; DSF; 10 µM): -0.4 °C
c1ccc(CNc2nc(N3CCOc4ccccc43)nc3c2CCCC3)cc1 — inhibition (CDK17; target engagement in cells; inhibitor; chemoproteomics; 20 mM): -12.4%
Nc1ncnc2occ(-c3ccc(NC(=O)Nc4cc(C(F)(F)F)ccc4F)cc3)c12 — remaining signal (CDK17; cell-free assay; inhibitor; 20 µM): 0.4%
CC(C)CC(=O)N1CCc2nc(-c3ccc(Br)cc3)nc(N(C)Cc3ccccc3)c2C1 — remaining binding (CDK17; cell-free assay; competition with immobilised ligand; 0.1 µM): 100%
O=C(Nc1cnn(-c2csc(C(=O)NC3COC3)c2)c1)Nc1ccccc1Cl — remaining activity (CDK17 with cyclin Y; enzyme activity; inhibitor; 5 µM): 106%
O=C(Nc1cnc(Oc2ccc(F)cc2)nc1)N1CCc2ncccc2[C@@H]1c1ccc(F)cc1 — remaining binding (CDK17; cell-free assay; competition with immobilised ligand; 1 µM): 97%
Cn1c2c(c3ccc(Cl)c(Cl)c31)C(C#N)C(C)(C)NC2=O (stereo not drawn) — ΔTm (CDK17; thermal stability; DSF; 10 µM): 1.1 °C
